Assay results published in ChEMBL document CHEMBL4038284, “Synthesis of novel quinoline-based 4,5-dihydro-1H-pyrazoles as potential anticancer, antifungal, antibacterial and antiprotozoal agents” (Eur J Med Chem, 2017).
Converted amounts (≈) assume the structure as drawn.

Columns and labels:
Cryptococcus neoformans [1] = assay: Growth inhibition of Cryptococcus neoformans ATCC 32264 at 250 ug/ml incubated for 48 hrs under dark condition by broth microdilution method relative to control; format: functional; details: ATCC 32264, 48 h, read-out: GI
Procedure, shortened: (§1)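 CLSI M27-A3 broth microdilution in RPMI-1640, DMSO ≤1%. Inoculum 1-5 × 10^3 CFU/mL. Incubated 48 h at 30 °C, dark. % inhibition = 100 − (OD405 test − sterility control)/(OD405 growth control − sterility control), with growth and sterility control wells. Triplicate.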

Klebsiella pneumoniae [2] = assay: Antibacterial activity against carbapenemase positive Klebsiella pneumoniae BAA 1705 after 24 hrs by resazurin dye based microdilution assay; format: functional; details: BAA 1705, 24 h
Procedure, shortened: (§2)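 MIC taken as the lowest concentration giving visible inhibition and/or by resazurin (1 mg/mL). Gentamicin was the control. Run in duplicate, repeated at least three times.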

U-937 = assay: Cytotoxicity against human U937 cells after 72 hrs by MTT assay; format: cell-based; details: u-937, 72 h
Procedure, shortened: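 Exponentially growing U-937 at 1 × 10^5 cells/mL in RPMI-1640 with 10% FBS were exposed to 200, 50, 12.5 and 3.125 µg/mL for 72 h at 37 °C, 5% CO2. MTT for 3 h, stopped with isopropanol/SDS, formazan read at 570 nm, blank-corrected. LC50 by Probit from % viability against untreated cells. Triplicate, at least two independent experiments.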

Cryptococcus neoformans [3] = assay: Growth inhibition of Cryptococcus neoformans ATCC 32264 at 3.4 ug/ml incubated for 48 hrs under dark condition by broth microdilution method relative to control; format: functional; details: ATCC 32264, 48 h, read-out: GI
Trypanosoma cruzi = assay: Antitrypanosomal activity against Trypanosoma cruzi Tulahuen intracellular amastigote harboring LacZ infected in human U937 cells after 72 hrs by CPRG/Nonidet reagent based spectrophotometric method; format: functional, cell-based; details: U-937, 72 h
Procedure, shortened: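 U-937 cells at 2.5 × 10^5 cells/mL in RPMI-1640 with 10% serum and 0.1 µg/mL PMA were infected with β-galactosidase-transfected Tulahuen epimastigotes at 5 parasites per cell. Infected cells were exposed to 50, 12.5, 3.125 and 0.78 µg/mL for 72 h. CPRG (100 uM) and 0.1% Nonidet P-40 were added for 3 h, read at 570 nm. EC50 by Probit. Triplicate, at least two experiments; benznidazole as reference.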

Pseudomonas aeruginosa = assay: Antibacterial activity against Pseudomonas aeruginosa ATCC 27853 after 24 hrs by resazurin dye based microdilution assay; format: functional; details: ATCC 27853, 24 h; procedure, shortened: as §2
Candida albicans [4] = assay: Growth inhibition of Candida albicans ATCC 10231 at 125 ug/ml incubated for 48 hrs under dark condition by broth microdilution method relative to control; format: functional; details: ATCC 10231, 48 h, read-out: GI; procedure, shortened: as §1
Candida albicans [5] = assay: Growth inhibition of Candida albicans ATCC 10231 at 15.62 ug/ml incubated for 48 hrs under dark condition by broth microdilution method relative to control; format: functional; details: ATCC 10231, 48 h, read-out: GI; procedure, shortened: as §1
Plasmodium falciparum = assay: Antiplasmodial activity against chloroquine-sensitive Plasmodium falciparum 3D7 assessed as reduction in parasitic LDH activity after 48 hrs by Malstat reagent based […] method; format: functional; details: 3D7, 48 h
Procedure, shortened: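 Unsynchronized P. falciparum 3D7 at 0.5% parasitemia and 1% hematocrit in RPMI with 3% Albumax II. Exposed to 100, 25, 6.25 and 1.56 µg/mL for 48 h at 37 °C under 90% N2/5% CO2/5% O2. After three freeze-thaw cycles, LDH measured with Malstat and NBT/PES, 1 h in the dark, read at 650 nm. IC50 by Probit; triplicate, ≥2 experiments.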

Leishmania panamensis = assay: Antileshmanial activity against EpiR/GFP fused Leishmania panamensis MHOM/CO/87/UA140 intracellular amastigotes infected in human […] cells after 72 hrs by flow cytometric method; format: functional, cell-based; details: MHOM/CO/87/UA140, 72 h
Procedure, shortened: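 PMA-treated U-937 cells (3 × 10^5 cells/mL) infected with stationary-phase GFP L. panamensis promastigotes (15:1), 3 h at 34 °C, then washed. After 24 h, compounds added at 50, 12.5, 3.125 and 0.78 µg/mL for 72 h at 37 °C. EC50 by Probit; triplicate, two experiments.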

Candida albicans [6] = assay: Growth inhibition of Candida albicans ATCC 10231 at 250 ug/ml incubated for 48 hrs under dark condition by broth microdilution method relative to control; format: functional; details: ATCC 10231, 48 h, read-out: GI; procedure, shortened: as §1
Candida albicans [7] = assay: Growth inhibition of Candida albicans ATCC 10231 at 62.5 ug/ml incubated for 48 hrs under dark condition by broth microdilution method relative to control; format: functional; details: ATCC 10231, 48 h, read-out: GI; procedure, shortened: as §1
Candida albicans [8] = assay: Antifungal activity against Candida albicans ATCC 10231 incubated for 48 hrs under dark condition by broth microdilution method; format: functional; details: ATCC 10231, 48 h
Procedure, shortened: (§3)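 CLSI M27-A3 broth microdilution in RPMI-1640, DMSO ≤1%, compounds at 250-0.98 µg/mL final. Inoculum 1-5 × 10^3 CFU/mL. Incubated 48 h at 30 °C in a moist dark chamber, read at OD405. MIC80 and MIC50 taken from % inhibition dose-response curves (mean ± SEM, triplicate). Amphotericin B was the positive control.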

Cryptococcus neoformans [9] = assay: Growth inhibition of Cryptococcus neoformans ATCC 32264 at 7.8 ug/ml incubated for 48 hrs under dark condition by broth microdilution method relative to control; format: functional; details: ATCC 32264, 48 h, read-out: GI; procedure, shortened: as §1
Cryptococcus neoformans [10] = assay: Growth inhibition of Cryptococcus neoformans ATCC 32264 at 15.62 ug/ml incubated for 48 hrs under dark condition by broth microdilution method relative to control; format: functional; details: ATCC 32264, 48 h, read-out: GI; procedure, shortened: as §1
Staphylococcus aureus [11] = assay: Antibacterial activity against methicillin-resistant Staphylococcus aureus ATCC 43300 after 24 hrs by resazurin dye based microdilution assay; format: functional; details: ATCC 43300, 24 h
Procedure, shortened: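 Broth microdilution in Mueller Hinton broth, inoculum 5 × 10^5 – 8 × 10^5. Compound stocks diluted in MHB with 5% DMSO and 0.1% Tween 80. Incubation 24 h at 35-37 °C. MIC is the lowest concentration with visible growth inhibition and/or by resazurin (1 mg/mL) read-out. Gentamicin as control. Run in duplicate, replicated at least three times.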

Cryptococcus neoformans [12] = assay: Growth inhibition of Cryptococcus neoformans ATCC 32264 at 125 ug/ml incubated for 48 hrs under dark condition by broth microdilution method relative to control; format: functional; details: ATCC 32264, 48 h, read-out: GI; procedure, shortened: as §1
Cryptococcus neoformans [13] = assay: Growth inhibition of Cryptococcus neoformans ATCC 32264 at 31.25 ug/ml incubated for 48 hrs under dark condition by broth microdilution method relative to control; format: functional; details: ATCC 32264, 48 h, read-out: GI; procedure, shortened: as §1
Klebsiella pneumoniae [14] = assay: Antibacterial activity against ESBL positive Klebsiella pneumoniae ATCC 700603 after 24 hrs by resazurin dye based microdilution assay; format: functional; details: Klebsiella pneumoniae, 700603, 24 h; procedure, shortened: as §2
Cryptococcus neoformans [15] = assay: Growth inhibition of Cryptococcus neoformans ATCC 32264 at 62.5 ug/ml incubated for 48 hrs under dark condition by broth microdilution method relative to control; format: functional; details: ATCC 32264, 48 h, read-out: GI; procedure, shortened: as §1
Neisseria gonorrhoeae = assay: Antibacterial activity against beta lactamase positive Neisseria gonorrhoeae ATCC 31426 by oxidase test; format: functional
Procedure, shortened: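 Agar dilution MIC on GC agar with 1% isovitalex containing increasing compound concentrations. Plates inoculated with about 1×10^4 CFU (5 µL). MIC is the lowest concentration that inhibited growth, with growth confirmed by oxidase test. Run in duplicate, repeated at least three times.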

Staphylococcus aureus [16] = assay: Antibacterial activity against methicillin-sensitive Staphylococcus aureus ATCC 25923 after 24 hrs by resazurin dye based microdilution assay; format: functional; details: ATCC 25923, 24 h; procedure, shortened: as §2
Candida albicans [17] = assay: Growth inhibition of Candida albicans ATCC 10231 at 31.25 ug/ml incubated for 48 hrs under dark condition by broth microdilution method relative to control; format: functional; details: ATCC 10231, 48 h, read-out: GI; procedure, shortened: as §1
Candida albicans [18] = assay: Growth inhibition of Candida albicans ATCC 10231 at 3.4 ug/ml incubated for 48 hrs under dark condition by broth microdilution method relative to control; format: functional; details: ATCC 10231, 48 h, read-out: GI
Cryptococcus neoformans [19] = assay: Antifungal activity against Cryptococcus neoformans ATCC 32264 incubated for 48 hrs under dark condition by broth microdilution method; format: functional; details: ATCC 32264, 48 h; procedure, shortened: as §3
Escherichia coli = assay: Antibacterial activity against Escherichia coli ATCC 25922 after 24 hrs by resazurin dye based microdilution assay; format: functional; details: ATCC 25922, 24 h; procedure, shortened: as §2
Candida albicans [20] = assay: Growth inhibition of Candida albicans ATCC 10231 at 7.8 ug/ml incubated for 48 hrs under dark condition by broth microdilution method relative to control; format: functional; details: ATCC 10231, 48 h, read-out: GI; procedure, shortened: as §1
Staphylococcus aureus [21] = assay: Antibacterial activity against vancomycin-intermediate Staphylococcus aureus after 24 hrs by resazurin dye based microdilution assay; format: functional; procedure, shortened: as §2

Compound	inhibition of growth at 250 µg/mL (Cryptococcus neoformans [1]) [%]	MIC (Klebsiella pneumoniae [2]) [µg/mL]	LC50 (U-937) [µg/mL]	inhibition of growth at 3.4 µg/mL (Cryptococcus neoformans [3]) [%]	EC50 (Trypanosoma cruzi) [µg/mL]	MIC (Pseudomonas aeruginosa) [µg/mL]	inhibition of growth at 125 µg/mL (Candida albicans [4]) [%]	inhibition of growth at 15.62 µg/mL (Candida albicans [5]) [%]	EC50 (Plasmodium falciparum) [µg/mL]	EC50 (Leishmania panamensis) [µg/mL]	inhibition of growth at 250 µg/mL (Candida albicans [6]) [%]	inhibition of growth at 62.5 µg/mL (Candida albicans [7]) [%]	MIC50 (Candida albicans [8]) [µg/mL]	MIC80 (Candida albicans [8]) [µg/mL]	inhibition of growth at 7.8 µg/mL (Cryptococcus neoformans [9]) [%]	inhibition of growth at 15.62 µg/mL (Cryptococcus neoformans [10]) [%]	MIC (Staphylococcus aureus [11]) [µg/mL]	inhibition of growth at 125 µg/mL (Cryptococcus neoformans [12]) [%]	inhibition of growth at 31.25 µg/mL (Cryptococcus neoformans [13]) [%]	MIC (Klebsiella pneumoniae [14]) [µg/mL]	further results
COc1cc(C2=NN(c3cc(Cl)cc(Cl)c3)C(c3cccc(Nc4ccnc5cc(Cl)ccc45)c3)C2)cc(OC)c1OC (stereo not given)	25.6	> 1000	> 200	0	21.9 (≈ 34.6 µM)	> 1000	10.6	2.69	10.9 (≈ 17.2 µM)	16.5 (≈ 26 µM)	20.3	5.81	≥ 250	≥ 250	3.27	3.54	> 1000	6.13	3.54	> 1000	inhibition of growth at 62.5 µg/mL (Cryptococcus neoformans [15]): 3.82%; MIC (Neisseria gonorrhoeae): > 1000 µg/mL; MIC (Staphylococcus aureus [16]): > 1000 µg/mL; inhibition of growth at 31.25 µg/mL (Candida albicans [17]): 5.79%; inhibition of growth at 3.4 µg/mL (Candida albicans [18]): 0.27%; MIC50 (Cryptococcus neoformans [19]): ≥ 250 µg/mL; MIC80 (Cryptococcus neoformans [19]): ≥ 250 µg/mL; MIC (Escherichia coli): > 1000 µg/mL; inhibition of growth at 7.8 µg/mL (Candida albicans [20]): 1.1%; MIC (Staphylococcus aureus [21]): > 1000 µg/mL
O=C(/C=C/c1cccc(Nc2ccnc3cc(Cl)ccc23)c1)c1ccc(Cl)cc1	100	> 1000	0.7 (≈ 1.67 µM)	49.8	0.72 (≈ 1.72 µM)	> 1000	68.2	39.4	209 (≈ 497 µM)	0.79 (≈ 1.88 µM)	78.4	50.3	62.5 (≈ 149 µM)	≥ 250	82	89	> 1000	100	100	> 1000	inhibition of growth at 62.5 µg/mL (Cryptococcus neoformans [15]): 100%; MIC (Neisseria gonorrhoeae): > 1000 µg/mL; MIC (Staphylococcus aureus [16]): > 1000 µg/mL; inhibition of growth at 31.25 µg/mL (Candida albicans [17]): 41.8%; inhibition of growth at 3.4 µg/mL (Candida albicans [18]): 15.3%; MIC50 (Cryptococcus neoformans [19]): 7.8 µg/mL (≈ 18.6 µM); MIC80 (Cryptococcus neoformans [19]): 7.8 µg/mL (≈ 18.6 µM); MIC (Escherichia coli): > 1000 µg/mL; inhibition of growth at 7.8 µg/mL (Candida albicans [20]): 29%; MIC (Staphylococcus aureus [21]): > 1000 µg/mL
Cc1ccc(C(=O)/C=C/c2cccc(Nc3ccnc4cc(Cl)ccc34)c2)cc1	100	> 1000	2 (≈ 5.01 µM)	41.4	> 1	> 1000	53.1	36.6	10.3 (≈ 25.7 µM)	1.2 (≈ 3.01 µM)	63.6	45.4	125 (≈ 313 µM)	≥ 250	71.8	93.7	> 1000	100	100	> 1000	inhibition of growth at 62.5 µg/mL (Cryptococcus neoformans [15]): 100%; MIC (Neisseria gonorrhoeae): > 1000 µg/mL; MIC (Staphylococcus aureus [16]): > 1000 µg/mL; inhibition of growth at 31.25 µg/mL (Candida albicans [17]): 39.6%; inhibition of growth at 3.4 µg/mL (Candida albicans [18]): 27.2%; MIC50 (Cryptococcus neoformans [19]): 7.8 µg/mL (≈ 19.6 µM); MIC80 (Cryptococcus neoformans [19]): 15.6 µg/mL (≈ 39.2 µM); MIC (Escherichia coli): > 1000 µg/mL; inhibition of growth at 7.8 µg/mL (Candida albicans [20]): 30.6%; MIC (Staphylococcus aureus [21]): > 1000 µg/mL
